The target in this assay is Macrophage metalloelastase (Homo sapiens, UniProt P39900). Kind of assay: Inhibition of human MMP12 catalytic domain. The method, boiled down: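 Human MMP-12 catalytic domain (residues 84-255) in 50 mM Tris pH 7.5, 0.05% Brij-35, 10 mM CaCl₂, 1 mM DTNB. Preincubated with inhibitor in DMSO for 20 min at RT. The chromogenic thiopeptolide substrate (1 mM stock) was then added and the mix incubated 30–80 min at 37 °C. Reaction stopped with 0.2 M EDTA (pH 8.0); color read at 405 nm.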
Chain of Macrophage metalloelastase (P39900 whole entry, the tested form may be a part): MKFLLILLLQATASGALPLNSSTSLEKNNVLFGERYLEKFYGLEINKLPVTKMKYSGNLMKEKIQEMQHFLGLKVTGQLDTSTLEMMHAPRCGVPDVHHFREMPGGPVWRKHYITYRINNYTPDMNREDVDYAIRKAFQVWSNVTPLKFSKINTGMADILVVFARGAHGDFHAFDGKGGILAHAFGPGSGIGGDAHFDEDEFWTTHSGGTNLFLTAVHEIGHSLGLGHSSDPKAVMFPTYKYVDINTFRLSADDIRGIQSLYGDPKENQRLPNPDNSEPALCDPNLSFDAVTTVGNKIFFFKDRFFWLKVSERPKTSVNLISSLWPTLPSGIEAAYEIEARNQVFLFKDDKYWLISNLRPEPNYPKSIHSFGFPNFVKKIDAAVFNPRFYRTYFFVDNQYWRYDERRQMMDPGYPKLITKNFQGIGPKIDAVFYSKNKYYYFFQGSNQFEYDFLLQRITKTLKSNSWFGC

Each structure is given as a SMILES string. pIC50: −log10 of the molar value. A value given as a limit tells only on which side of the number the result lay.

A word on the pIC50: it is the IC50 on a negative log10 scale, so that one unit is a factor of ten. Higher therefore signals a low IC50. `Nc1nc2c(-c3cc(Cc4ccccc4)c(Br)[nH]3)nccc2[nH]1`: the pIC50 was under 4.00. `Nc1nc2c(-c3cc(Br)c(Cl)[nH]3)nccc2[nH]1` showed a pIC50 of 5.69. The compound `Nc1nc2c(-c3[nH]c(Br)c(CCCc4ccccc4)c3Br)nccc2[nH]1` showed a negative logarithm of the IC50 (pIC50) of under 4.00. Regarding `Nc1nc2c(-c3ccc(Br)[nH]3)nccc2[nH]1`, the pIC50 is under 4.00.

For the compound `Nc1nc2c(-c3[nH]c(Br)c(CCc4ccc(C(F)(F)F)cc4)c3Br)nccc2[nH]1`, the pIC50 was under 4.00. Regarding `Nc1nc2c(-c3[nH]c(Br)c(CCc4cccc(C(F)(F)F)c4)c3Br)nccc2[nH]1`, the negative-log IC50 (pIC50) was under 4.00.

Consider `Cc1c(Br)[nH]c(-c2nccc3[nH]c(N)nc23)c1Br`, for which the pIC50 is 5.30. Compound `Nc1nc2c(-c3[nH]c(Br)c(CCc4ccccc4C(F)(F)F)c3Br)nccc2[nH]1` showed a pIC50 of under 4.00. As to `Nc1nc2c(-c3cc(-c4ccccc4)c(Br)[nH]3)nccc2[nH]1`, the pIC50 is 4.73. `Nc1nc2c(-c3[nH]c(Br)c(Cc4ccccc4)c3Br)nccc2[nH]1` showed a negative-log IC50 (pIC50) of under 4.00. `Cc1[nH]c(-c2nccc3[nH]c(N)nc23)c(Br)c1Br` gave a pIC50 of under 4.00. Turning to `Nc1nc2c(-c3[nH]c(Br)c(Br)c3CCc3ccccc3)nccc2[nH]1`, the pIC50 was under 4.00. The result for `Cc1[nH]c(-c2nccc3[nH]c(N)nc23)cc1Br` reads under 4.00; that for `Nc1nc2c(-c3cc(Cl)c(Cl)[nH]3)nccc2[nH]1`, 5.30; that for `Nc1nc2c(-c3cc(CCc4ccccc4)c(Br)[nH]3)nccc2[nH]1`, 4.99. Compound `Nc1nc2c(-c3cc(Br)c(-c4ccccc4)[nH]3)nccc2[nH]1` showed a negative-log IC50 (pIC50) of under 4.00. The result for `Nc1nc2c(-c3cc(Br)c(-c4cccc(-c5ccccc5)c4)[nH]3)nccc2[nH]1` reads under 4.00; that for `Nc1nc2c(-c3cc(CCCc4ccccc4)c(Br)[nH]3)nccc2[nH]1`, under 4.00; that for `Nc1nc2c(-c3cc(Br)c[nH]3)nccc2[nH]1`, under 4.00. As to `Nc1nc2c(-c3[nH]c(Br)c(Br)c3Br)nccc2[nH]1`, the pIC50 is 5.91. For `Nc1nc2c(-c3[nH]c(Br)c(CCc4ccccc4)c3Br)nccc2[nH]1`, the negative-log IC50 (pIC50) was 5.52.

The compound `Nc1nc2c(-c3cc(Br)c(-c4ccc(-c5ccccc5)cc4)[nH]3)nccc2[nH]1` gave a pIC50 of under 4.00.

Take `Cc1cc(-c2nccc3[nH]c(N)nc23)[nH]c1Br`: the negative logarithm of the IC50 (pIC50) was under 4.00.

Source of the values: ChEMBL document CHEMBL1155366, “Synthesis of novel ageladine A analogs showing more potent matrix metalloproteinase (MMP)-12 inhibitory activity than the natural product” (Bioorg Med Chem Lett, 2009).
